Here are results for eight molecules from ChEMBL document CHEMBL4130609, “Nitrobenzoyl Sesquiterpenoids with Cytotoxic Activities from a Marine-Derived Aspergillus ochraceus Fungus” (J Nat Prod, 2018).

The subject of one data set is ACHN. Description: Cytotoxicity against human ACHN cells after 72 hrs by CCK8 assay. Type of data set: functional, cell-based. Summed up: (§1)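 ACHN cells grown in MEM with 10% FBS; OS-RC-2 and 786-O cells grown in RPMI1640 with 10% FBS. Seeded at 400 to 800 cells/well and treated with a 9-point series from 100 down to 0.00153 μM, or solvent control, for 72 h. Viability read by CCK-8 absorbance at 450 nm in triplicate. IC50 taken from dose–response curves.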

In a further data set the test system is OS-RC-2. Description: Cytotoxicity against human OS-RC2 cells after 72 hrs by CCK8 assay. Type of data set: functional, cell-based. As to conditions: OS-RC-2, 72 h. A digest of the protocol: as §1
For data set [1], the system named is 786-0. Description: Cytotoxicity against human 786-O cells after 72 hrs by CCK8 assay. The format is functional, cell-based. Conditions: 786-0, 72 h. Summed up: as §1
Data set [2] relates to 786-0. The data set is described as follows: Cell cycle arrest in human 786-O cells assessed as accumulation at G0/G1 phase at 1 uM after 24 hrs by propidium iodide staining based flow cytometric method (reference value: 42.07%). The format is functional.
Data set [3] concerns 786-0. The data set is described as follows: Cell cycle arrest in human 786-O cells assessed as accumulation at S phase at 1 uM after 24 hrs by propidium iodide staining based flow cytometric method (reference value: 47.35%). Type of data set: functional.
Data set [4] relates to 786-0. Description: Cell cycle arrest in human 786-O cells assessed as accumulation at G2/M phase at 1 uM after 24 hrs by propidium iodide staining based flow cytometric method (reference value: 10.58%). The format is functional.
Data set [5] concerns 786-0. The data set is described as follows: Cell cycle arrest in human 786-O cells assessed as accumulation at G0/G1 phase at 2 uM after 24 hrs by propidium iodide staining based flow cytometric method (reference value: 42.07%). Type of data set: functional.
Data set [6] deals with 786-0. The data set is described as follows: Cell cycle arrest in human 786-O cells assessed as accumulation at S phase at 2 uM after 24 hrs by propidium iodide staining based flow cytometric method (reference value: 47.35%). The format is functional.
The test system of data set [7] is 786-0. Description: Cell cycle arrest in human 786-O cells assessed as accumulation at G2/M phase at 2 uM after 24 hrs by propidium iodide staining based flow cytometric method (reference value: 10.58%). The format is functional.
Data set [8] relates to 786-0. Description: Cell cycle arrest in human 786-O cells assessed as accumulation at G0/G1 phase at 1 uM after 72 hrs by propidium iodide staining based flow cytometric method (reference value: 44.95%). The format is functional.
Data set [9] deals with 786-0. Description: Cell cycle arrest in human 786-O cells assessed as accumulation at S phase at 1 uM after 72 hrs by propidium iodide staining based flow cytometric method (reference value: 42.76%). The format is functional.
For data set [10], the system named is 786-0. Description: Cell cycle arrest in human 786-O cells assessed as accumulation at G2/M phase at 1 uM after 72 hrs by propidium iodide staining based flow cytometric method (reference value: 12.29%). The format is functional.
Data set [11] has as its system 786-0. Description: Cell cycle arrest in human 786-O cells assessed as accumulation at G0/G1 phase at 2 uM after 72 hrs by propidium iodide staining based flow cytometric method (reference value: 44.95%). The format is functional.
Data set [12] has as its system 786-0. The data set is described as follows: Cell cycle arrest in human 786-O cells assessed as accumulation at S phase at 2 uM after 72 hrs by propidium iodide staining based flow cytometric method (reference value: 42.76%). The format is functional.
Data set [13] concerns 786-0. The data set is described as follows: Cell cycle arrest in human 786-O cells assessed as accumulation at G2/M phase at 2 uM after 72 hrs by propidium iodide staining based flow cytometric method (reference value: 12.29%). The format is functional.
For data set [14], the system named is 786-0. The data set is described as follows: Induction of apoptosis in human 786-O cells assessed as live cells at 1 uM after 24 hrs by Annexin-V-FITC/propidium iodide staining based flow cytometric method (reference value: 81.4%). The format is functional.
Data set [15] concerns 786-0. Description: Induction of apoptosis in human 786-O cells assessed as early apoptotic cells at 1 uM after 24 hrs by Annexin-V-FITC/propidium iodide staining based flow cytometric method (reference value: 1.6%). Type of data set: functional.
Data set [16] concerns 786-0. The data set is described as follows: Induction of apoptosis in human 786-O cells assessed as late apoptotic cells at 1 uM after 24 hrs by Annexin-V-FITC/propidium iodide staining based flow cytometric method (reference value: 7%). The format is functional.
Data set [17] concerns 786-0. Description: Induction of apoptosis in human 786-O cells assessed as necrotic cells at 1 uM after 24 hrs by Annexin-V-FITC/propidium iodide staining based flow cytometric method (reference value: 10%). The format is functional.
The test system of data set [18] is 786-0. Description: Induction of apoptosis in human 786-O cells assessed as live cells at 2 uM after 24 hrs by Annexin-V-FITC/propidium iodide staining based flow cytometric method (reference value: 81.4%). The format is functional.
Data set [19] relates to 786-0. The data set is described as follows: Induction of apoptosis in human 786-O cells assessed as early apoptotic cells at 2 uM after 24 hrs by Annexin-V-FITC/propidium iodide staining based flow cytometric method (reference value: 1.6%). Type of data set: functional.
Data set [20] relates to 786-0. Description: Induction of apoptosis in human 786-O cells assessed as late apoptotic cells at 2 uM after 24 hrs by Annexin-V-FITC/propidium iodide staining based flow cytometric method (reference value: 7%). Type of data set: functional.
Data set [21] concerns 786-0. The data set is described as follows: Induction of apoptosis in human 786-O cells assessed as necrotic cells at 2 uM after 24 hrs by Annexin-V-FITC/propidium iodide staining based flow cytometric method (reference value: 10%). Type of data set: functional.
The test system of data set [22] is 786-0. Description: Induction of apoptosis in human 786-O cells assessed as live cells at 1 uM after 72 hrs by Annexin-V-FITC/propidium iodide staining based flow cytometric method (reference value: 82.2%). The format is functional.
Data set [23] has as its system 786-0. Description: Induction of apoptosis in human 786-O cells assessed as early apoptotic cells at 1 uM after 72 hrs by Annexin-V-FITC/propidium iodide staining based flow cytometric method (reference value: 1.2%). Type of data set: functional.
The subject of data set [24] is 786-0. The data set is described as follows: Induction of apoptosis in human 786-O cells assessed as late apoptotic cells at 1 uM after 72 hrs by Annexin-V-FITC/propidium iodide staining based flow cytometric method (reference value: 4.2%). Type of data set: functional.
The test system of data set [25] is 786-0. Description: Induction of apoptosis in human 786-O cells assessed as necrotic cells at 1 uM after 72 hrs by Annexin-V-FITC/propidium iodide staining based flow cytometric method (reference value: 12.5%). Type of data set: functional.
For data set [26], the system named is 786-0. Description: Induction of apoptosis in human 786-O cells assessed as live cells at 2 uM after 72 hrs by Annexin-V-FITC/propidium iodide staining based flow cytometric method (reference value: 82.2%). Type of data set: functional.
Data set [27] has as its system 786-0. The data set is described as follows: Induction of apoptosis in human 786-O cells assessed as early apoptotic cells at 2 uM after 72 hrs by Annexin-V-FITC/propidium iodide staining based flow cytometric method (reference value: 1.2%). The format is functional.
Data set [28] deals with 786-0. The data set is described as follows: Induction of apoptosis in human 786-O cells assessed as late apoptotic cells at 2 uM after 72 hrs by Annexin-V-FITC/propidium iodide staining based flow cytometric method (reference value: 4.2%). The format is functional.
For data set [29], the system named is 786-0. Description: Induction of apoptosis in human 786-O cells assessed as necrotic cells at 2 uM after 72 hrs by Annexin-V-FITC/propidium iodide staining based flow cytometric method (reference value: 12.5%). Type of data set: functional.
Data set [30] has as its system RAW264.7. The data set is described as follows: Cytotoxicity against mouse RAW264.7 cells at 0.5 to 4 uM after 8 hrs by MTT assay. Type of data set: cell-based. As to conditions: raw264.7, 8 h. A digest of the protocol: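 Luciferase-reporter RAW264.7 cells received compounds at 4, 2, 1 and 0.5 μM for 30 min, then 1 μg/mL LPS for 8 h. Viability at these concentrations was assessed by MTT.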

In data set [31] the test system is RAW264.7. Description: Inhibition of LPS-induced NFkappaB (unknown origin) activation expressed in mouse RAW264.7 cells at 4 uM pretreated for 30 mins followed by LPS-stimulation after 8 hrs by luciferase reporter gene assay relative to control. As to conditions: Homo sapiens. The format is cell-based. A digest of the protocol: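 RAW264.7 cells stably carrying an NF-κB luciferase reporter were pretreated with compounds for 30 min at 4, 2, 1 and 0.5 μM. They were then stimulated with 1 μg/mL LPS for 8 h. Luciferase activity was measured in triplicate. BAY11-7082 at 5 μM served as positive control.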

`C[C@]1(CO)CCC[C@@]2(C)[C@H]1[C@H](OC(=O)c1ccc([N+](=O)[O-])cc1)C=C1C(=O)OC[C@@]12O`: the IC50 in the data set on ACHN turned out to be 1.5 µM; in the data set with OS-RC-2, 1.5 µM; in the data set with 786-0 [1], 0.89 µM.
Turning to `CC(=O)OC[C@@]1(C)CCC[C@@]2(C)[C@H]1[C@H](OC(=O)c1ccc([N+](=O)[O-])cc1)C=C1C(=O)OC[C@@]12O`, the IC50 with ACHN was 4.1 µM; in the data set on OS-RC-2, 5.3 µM; with 786-0 [1], 2.3 µM. Besides, the Activity in the data set on 786-0 [2] amounted to 38%; with 786-0 [3], 47%; in the data set with 786-0 [4], 8.53%; in the data set with 786-0 [5] it was 42.23%; with 786-0 [6], 49.91%; in the data set with 786-0 [7], 7.86%. Moreover, the Activity worked out at 54.16% in the data set with 786-0 [8]; 32.77% in the data set on 786-0 [9]; 13.06% in the data set on 786-0 [10]; 51.06% in the data set with 786-0 [11]; 35.56% in the data set with 786-0 [12]; 13.38% with 786-0 [13]. In addition, the Activity was 78.6% with 786-0 [14]; 1.3% in the data set on 786-0 [15]; 4.3% in the data set on 786-0 [16]; 15.8% with 786-0 [17]; 66.5% with 786-0 [18]; 1.1% in the data set on 786-0 [19]. For the same molecule, the Activity in the data set with 786-0 [20] worked out at 6.5%; in the data set with 786-0 [21], 26%; in the data set on 786-0 [22], 74.7%; in the data set on 786-0 [23], 1.7%; in the data set with 786-0 [24], 5%; in the data set with 786-0 [25], 18.6%. Also, the Activity in the data set on 786-0 [26] was 58.3%; in the data set on 786-0 [27], 1%; with 786-0 [28], 9.1%; in the data set with 786-0 [29], 31.5%; in the data set with RAW264.7 [30], “Non-Toxic”.
Turning to `CC(=O)OC[C@@]1(C)CCC[C@]2(C)[C@H]3COC(=O)C3=C[C@@H](OC(=O)c3ccc([N+](=O)[O-])cc3)[C@@H]12`, the figures for the IC50 with ACHN, in the data set on OS-RC-2 and in the data set with 786-0 [1] were 13 µM, 11 µM and 14 µM, respectively. Moreover, in the data set on RAW264.7 [30], the Activity entry is reported as “Non-Toxic”.
Take `C[C@]1(COC(=O)c2ccc([N+](=O)[O-])cc2)CCC[C@]2(C)[C@H]3COC(=O)C3=C[C@@H](O)[C@@H]12`: the IC50 came out at 30 µM with ACHN, 23 µM in the data set with OS-RC-2 and 24 µM with 786-0 [1]. The inhibition in the data set on RAW264.7 [31] is 16%. Besides, in the data set on RAW264.7 [30], the Activity entry was “Non-Toxic”.
In the case of `C[C@]1(CO)CCC[C@]2(C)[C@H]3COC(=O)C3=C[C@@H](OC(=O)c3ccc([N+](=O)[O-])cc3)[C@@H]12`, the IC50 in the data set with ACHN stood at 25 µM; with OS-RC-2 it was 30 µM; in the data set on 786-0 [1], 20 µM.
For `CO[C@H]1C2=C(COC2=O)[C@@]2(C)CCC[C@](C)(CO)[C@@H]2[C@@H]1O`, in the data set on RAW264.7 [30], the Activity result was “Non-Toxic”.
For `C[C@]1(COC(=O)c2ccc([N+](=O)[O-])cc2)CCC[C@@]2(C)[C@H]1[C@H](O)C=C1C(=O)OC[C@@]12O`, the IC50 came out at 11 µM in the data set on ACHN, 8.2 µM in the data set with OS-RC-2 and 4.3 µM with 786-0 [1].
Consider `CNC(=O)c1cc(Oc2ccc(NC(=O)Nc3ccc(Cl)c(C(F)(F)F)c3)cc2)ccn1` [SORAFENIB], for which the IC50 amounted to 3.4 µM in the data set on ACHN, 7 µM with OS-RC-2 and 4.9 µM in the data set on 786-0 [1].
